Source: PubChem BioAssay
The source made the active and inactive calls.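 Rule for the calls, unless noted: active = visually confirmed hit in the image check and inhibition above 20%; inconclusive = visually confirmed hit but inhibition not above 20%; inactive = no visual hit in the image check.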

What was measured:
[1] = inhibitors of TNFa-induced NFkB p65 translocation, primary screen, imaging, HUVEC, MLSMR starter and 10KST1 sets (AID 438;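 active = inhibition above 20% together with a positive visual image hit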;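 note: compound added about 3h40 before a 20 min TNFalpha stimulation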;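 for inhibition: signal is the nuclear over cytoplasmic p65 intensity ratio per well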); conditions: HUVEC TNFa-induced p65 nuclear translocation; cell count: measured here: nuclei count (cytotoxicity indicator), at 2.08 µM; inhibition: at 2 µM, stronger effect = higher value, 0% TNFa-plus-vehicle, 100% no-TNFa wells
[2] = reduction of polyQ htt aggregates in cells – imaging, exon1htt(103Q)mCFP cells, high-content imaging, primary screen (AID 483;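 active = visual image review flags a hit and inhibition of aggregation exceeds 20%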;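 note: compound exposure lasted 3 days before fixation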;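 for nuclei count: percent of the per-plate median nuclei count of sample wells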); conditions: exon1htt(103Q)mCFP cell line, aggregate imaging, at 2 µM; inhibition of aggregation: stronger effect = higher value; nuclei count: measured here: cell count, toxicity
[3] = endothelial E-selectin expression blockers – imaging, HUVEC, immunofluorescence, MLSMR starter and 10KST1 sets, primary screen (AID 487); conditions: HUVEC TNFalpha-induced E-selectin immunofluorescence imaging, at 2 µM; inhibition: stronger effect = higher value; nuclei count: measured here: cell number, toxicity;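 for inhibition: signal is fraction of cell area covered by stained E-selectin grains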;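 for nuclei count: 100% = median nuclei count of all wells on the same plate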
[4] = biological target: Voltage-gated potassium channel subunit beta-2 (Rattus norvegicus) (UniProt P62483); assay: inhibitors of rat Kvbeta2 reductase activity – biochemical, NADPH fluorescence, primary screen (AID 622;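 active = fluorescence slope higher than the sample average by over 3 SD, cut at about -0.22 in these data, passing the limit was not always enough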;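 note: slope of raw intensity against log time taken from 70 to 1610 s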); conditions: recombinant KvBeta, 4-cyanobenzaldehyde reduction, at 10 µM, stronger effect = higher value
Voltage-gated potassium channel subunit beta-2 (Rattus norvegicus), sequence (P62483 whole entry, looked up): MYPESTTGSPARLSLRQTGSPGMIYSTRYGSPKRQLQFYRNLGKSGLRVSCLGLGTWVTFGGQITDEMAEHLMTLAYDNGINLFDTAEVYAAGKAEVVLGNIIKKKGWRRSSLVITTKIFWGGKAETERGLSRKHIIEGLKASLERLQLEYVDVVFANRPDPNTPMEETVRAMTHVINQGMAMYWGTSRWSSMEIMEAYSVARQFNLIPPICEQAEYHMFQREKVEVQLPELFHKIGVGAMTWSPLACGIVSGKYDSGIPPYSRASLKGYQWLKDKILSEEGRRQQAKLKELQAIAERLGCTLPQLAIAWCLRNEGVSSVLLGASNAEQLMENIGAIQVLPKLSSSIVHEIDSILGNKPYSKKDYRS

[5] = biological target: Voltage-gated potassium channel subunit beta-2 (Rattus norvegicus) (UniProt P62483); assay: enhancers of rat Kvbeta2 NADPH turnover – biochemical, NADPH fluorescence, primary screen (AID 623;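 active = NADPH fluorescence slope more negative than the mean of all samples by about 3 SD, 99.7% confidence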;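 note: fluorescence intensity change per second fitted from 20 to 320 s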); conditions: Recombinant KvBeta, NADPH fluorescence decrease slope, 10 min; at 10 µM; stronger effect = lower value
[6] = biological target: Muscarinic acetylcholine receptor M4 (Homo sapiens) (UniProt P08173); assay: M4-linked GIRK flux change, two-sided – cell-based, HEK293 M4/GIRK, thallium flux, BTC-AM, M4 allosteric agonist project, primary screen (AID 625;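 active = fluorescence slope after compound addition differing from the mean of all tested samples at 99.7% confidence, mostly higher but some lower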;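 note: thallium influx through GIRK channels coupled to M4 in HEK293 cells with BTC-AM dye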); conditions: at 10 µM, actives lie on both sides
Muscarinic acetylcholine receptor M4 (Homo sapiens), sequence (P08173 whole entry, looked up): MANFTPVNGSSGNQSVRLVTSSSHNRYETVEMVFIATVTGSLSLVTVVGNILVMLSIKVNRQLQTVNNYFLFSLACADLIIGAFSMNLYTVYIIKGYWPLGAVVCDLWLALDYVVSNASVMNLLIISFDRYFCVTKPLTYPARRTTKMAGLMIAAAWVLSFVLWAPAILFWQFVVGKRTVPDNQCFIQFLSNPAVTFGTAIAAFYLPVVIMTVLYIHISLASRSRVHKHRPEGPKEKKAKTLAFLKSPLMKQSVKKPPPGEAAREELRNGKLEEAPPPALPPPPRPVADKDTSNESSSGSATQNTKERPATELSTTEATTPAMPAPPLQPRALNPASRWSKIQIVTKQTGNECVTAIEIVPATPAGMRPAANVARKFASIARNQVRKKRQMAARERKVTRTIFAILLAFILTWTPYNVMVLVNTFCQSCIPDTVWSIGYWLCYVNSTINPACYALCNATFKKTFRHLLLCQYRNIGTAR
Summary of the method: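 assay system = HEK293 cells with M4 receptor and GIRK channels | medium = pH 7.3 thallium assay buffer | doses = 10 µM final, single point | timing = cells overnight at 37 °C, BTC-AM loading 1 h, reads 2 min total | signal = BTC-AM fluorescence, 1 Hz kinetic reads | read-out = post-addition slope, 15–24 s, of baseline-normalized fluorescence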

[7] = blockers of RIG-like receptor reporter activation – cell-based, Sendai virus stimulus, luciferase, 10K MLSCN set, TLR/RLR signaling modifier project, primary screen (AID 602276;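 active = inhibition at or above 50% at 10 µM; inactive = inhibition below 50%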;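 note: firefly luciferase from ISG56 promoter only with Renilla not read in this screen; 0% = Sendai virus plus DMSO and 100% = medium plus DMSO without virus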); conditions: HEK293 RL24 IRF3 luciferase reporter, at 10 µM, stronger effect = higher value
[8] = TLR3 IRF3 reporter activation blockers – cell-based, poly I:C stimulus, luciferase, 10K MLSCN set, primary screen (AID 602277;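 active = inhibition of the reporter signal at or above 50%; inactive = inhibition below 50%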); conditions: HEK293-TLR3 RL24 IRF3 luciferase reporter, at 10 µM, stronger effect = higher value

SMILES	cell count [1]	inhibition [1]	inhibition of aggregation [2]	nuclei count [2]	inhibition [3]	nuclei count [3]	fluorescence slope [4]	NADPH fluorescence slope [5]	fluorescence slope [6]	inhibition [7]	inhibition [8]
O=C(Nc1ccc2oc(-c3ccncc3)nc2c1)c1cccs1	159	108% (active)	-8.6% (inactive)	103%	14.7% (inactive)	113%	-0.346 (inactive)	-0.000115 (inactive)	0.00345 (inactive)	-55.9% (inactive)	-120% (inactive)
Cc1cc(N2C(=O)C3C4C=CC(C4)C3C2=O)ccc1Br (centres undefined)	775	18.7% (inactive)	0.6% (inactive)	110%	98.6% (active)	42%	-0.502 (inactive)	-5.3e-05 (inactive)	0.00619 (inactive)	-31.9% (inactive)	100% (active)
CCn1nnnc1SCC(=O)Nc1nnc(C(C)C)s1	324	-3% (inactive)	21.9% (inactive)	96.2%	1% (inactive)	116%	-0.361 (inactive)	-4.7e-05 (inactive)	0.0049 (inactive)	5.57% (inactive)	-1.53% (inactive)
CCCCCC1NC(=O)NC1CCCCCC(=O)O (centres undefined)	457	0% (inactive)	11.7% (inactive)	103%	-129% (inactive)	123%	-0.577 (inactive)	-5.6e-05 (inactive)	0.00606 (inactive)	14.6% (inactive)	18.6% (inactive)
O=C(NCCCN1CCN(CCCNC(=O)c2ccc(F)cc2)CC1)c1ccc(F)cc1	364	-1.1% (inactive)	-1.8% (inactive)	109%	4.2% (inactive)	102%	-0.528 (inactive)	1.1e-05 (inactive)	0.00616 (inactive)	14.8% (inactive)	23.9% (inactive)
CCOC(=O)N1CCN(C(=O)c2ccc3c(=O)n(CCc4ccccc4)c(=O)[nH]c3c2)CC1	784	-7.8% (inactive)	5.4% (inactive)	111%	-60% (inactive)	115%	-0.307 (inactive)	4.7e-06 (inactive)	0.00774 (inactive)	-16.4% (inactive)	-40% (inactive)
CCC(=O)N1CCc2cc(S(=O)(=O)CCC(=O)Nc3c(C)n(C)n(-c4ccccc4)c3=O)ccc21	598	7.7% (inactive)	-10.8% (inactive)	116%	-110% (inactive)	121%	-0.434 (inactive)	0.000106 (inactive)	0.00486 (inactive)	2.43% (inactive)	13.1% (inactive)
COc1ccc(CC(NC(C)=O)C(=O)NC2CCN(c3nc(C)cc(C)c3C#N)CC2)c(OC)c1 (centres undefined)	750	-7.4% (inactive)	-12.3% (inactive)	121%	-32.4% (inactive)	112%	-0.341 (inactive)	-1.7e-05 (inactive)	0.00702 (inactive)	-9.6% (inactive)	-9.61% (inactive)
COCCNc1nc(SCC(=O)N2CCN(c3ccccc3)CC2)nc2ccccc12	462	4.1% (inactive)	-53.8% (inactive)	70.8%	-188% (inactive)	105%	-0.395 (inactive)	4.2e-05 (inactive)	0.0054 (inactive)	-2.13% (inactive)	8.34% (inactive)
C[C@H](NC(=O)Nc1cccc(C(F)(F)F)c1)C(=O)O	759	0.4% (inactive)	14.4% (inactive)	98%	-1.7% (inactive)	92.5%	-0.547 (inactive)	1.5e-05 (inactive)	0.00427 (inactive)	27.2% (inactive)	22.6% (inactive)
C/C(NC1CCCC1)=C(/C#N)C(N)=O	396	-23.5% (inactive)	-0.6% (inactive)	108%	-38.9% (inactive)	144%	-0.583 (inactive)	-2.4e-05 (inactive)	0.00436 (inactive)	16.9% (inactive)	22.8% (inactive)
CCn1c(C(=O)OC)cc2c1ccn2-c1ccc(F)cc1	648	-2.6% (inactive)	25% (inactive)	99.6%	-86.1% (inactive)	105%	-0.61 (inactive)	-2e-05 (inactive)	0.00586 (inactive)	-52.7% (inactive)	-96.4% (inactive)
Cc1c(C(=O)NCc2ccccn2)oc2ccccc12	328	-4.1% (inactive)	-3.8% (inactive)	86%	44.5% (inactive)	49.4%	-0.514 (inactive)	8.6e-06 (inactive)	0.00478 (inactive)	-29.5% (inactive)	-79.6% (inactive)
Cc1cc(C(F)F)n2ncc(C(=O)NC3CCCCCC3)c2n1	354	0% (inactive)	-4.8% (inactive)	106%	1.4% (inactive)	113%	-0.569 (inactive)	-7.1e-05 (inactive)	0.00445 (inactive)	15.9% (inactive)	15.5% (inactive)
COCCCn1c2nc3ccccc3nc2c2c(=O)n(-c3ccccc3OC)cnc21	334	6.3% (inactive)	-5.4% (inactive)	98.2%	16.9% (inactive)	102%	-0.457 (inactive)	4.9e-05 (inactive)	0.0045 (inactive)	-1.7% (inactive)	-9.3% (inactive)
CCOc1ccccc1C(=O)NCCC(=O)O	326	-5.1% (inactive)	-42.8% (inactive)	91.6%	16% (inactive)	118%	-0.505 (inactive)	-0.00026 (inactive)	0.00473 (inactive)	-1.19% (inactive)	-5.47% (inactive)
CCOC(=O)C(C)Sc1nc2c(cnn2-c2ccc(C)cc2)c(=O)[nH]1 (centres undefined)	239	-1.3% (inactive)	6.8% (inactive)	102%	11.9% (inactive)	110%	-0.503 (inactive)	8.8e-05 (inactive)	0.00678 (inactive)	6.58% (inactive)	8.01% (inactive)
Cc1cc(=O)oc2cc(OCC(=O)OCc3nnc(-c4ccccc4)o3)ccc12	527	-7.7% (inactive)	5.8% (inactive)	123%	-10.9% (inactive)	121%	-0.399 (inactive)	2.8e-05 (inactive)	0.00584 (inactive)	6.17% (inactive)	7.89% (inactive)
COc1cccc(-c2nc(-c3ccc(NC(=O)Cc4ccccc4OC)cc3)no2)c1	429	-1.8% (inactive)	-12.3% (inactive)	95.4%	-68.2% (inactive)	116%	-0.561 (inactive)	-1.4e-06 (inactive)	0.0119 (active)	13% (inactive)	-45.2% (inactive)
CCC(C)OC(=O)C1=C(C)NC2=C(C(=O)C(C(=O)OC)C(C)C2)C1c1ccc(N(C)C)cc1 (centres undefined)	280	-2.4% (inactive)	12.6% (inactive)	104%	-8.6% (inactive)	115%	-0.579 (inactive)	2.1e-05 (inactive)	0.00551 (inactive)	14.7% (inactive)	25.6% (inactive)
CC(=O)NC1=NC(=O)/C(=C/N2CCCCC2)S1	391	-4.7% (inactive)	1.3% (inactive)	105%	-11.8% (inactive)	103%	-0.459 (inactive)	-3.8e-05 (inactive)	0.00493 (inactive)	21.1% (inactive)	16.4% (inactive)
COc1ccc(Br)cc1C(=O)Nc1nnn(C)n1	383	6.7% (inactive)	5.6% (inactive)	102%	17% (inactive)	106%	-0.51 (inactive)	4.6e-05 (inactive)	0.00661 (inactive)	-19.5% (inactive)	-34.7% (inactive)
CCOc1nc2ccccc2nc1NS(=O)(=O)c1ccccc1	769	-4.2% (inactive)	6.9% (inactive)	126%	-10% (inactive)	132%	-0.462 (inactive)	-0.000234 (inactive)	0.00417 (inactive)	15.8% (inactive)	20% (inactive)
O=C(O)C1CC(=O)N(Cc2ccccc2)C1 (centres undefined)	398	-1.8% (inactive)	-0.4% (inactive)	110%	-43.7% (inactive)	127%	-0.526 (inactive)	-0.00016 (inactive)	0.00382 (inactive)	16.7% (inactive)	17% (inactive)
O=C(Nc1ccccc1C(=O)NCC1CCCO1)c1ccco1 (centres undefined)	304	-8% (inactive)	-23.2% (inactive)	95.5%	-50.7% (inactive)	123%	-0.458 (inactive)	2.2e-05 (inactive)	0.00531 (inactive)	9.09% (inactive)	15.4% (inactive)
COc1ccccc1N1CCN(C(=O)C2CC=CCC2C(=O)O)CC1 (centres undefined)	444	-1.8% (inactive)	-7.5% (inactive)	87.8%	24.2% (inactive)	44.5%	-0.454 (inactive)	-1.2e-05 (inactive)	0.00504 (inactive)	18.1% (inactive)	16.3% (inactive)
Cc1nn(-c2ccc(F)cc2)c(C)c1NS(=O)(=O)c1ccc(Cl)cc1	307	4.2% (inactive)	17.1% (inactive)	89.1%	-56% (inactive)	98.7%	-0.382 (inactive)	-4.6e-05 (inactive)	0.00631 (inactive)	13.3% (inactive)	18.8% (inactive)
COc1ccc(CN2C(=O)c3cccnc3C2Nc2cc(Cl)ccc2OC)cc1 (centres undefined)	482	3% (inactive)	0.1% (inactive)	105%	-26.9% (inactive)	112%	-0.445 (inactive)	0.00011 (inactive)	0.00665 (inactive)	-6.43% (inactive)	-6.33% (inactive)
c1ccc2c(c1)C(=Nn1cnnc1)c1ccccc1-2	606	-3.4% (inactive)	15.7% (inactive)	101%	-107% (inactive)	122%	-0.448 (inactive)	-6.8e-05 (inactive)	0.00319 (inactive)	10.6% (inactive)	11% (inactive)
